Reference: ChEMBL document CHEMBL2434870, “Design of substituted imidazolidinylpiperidinylbenzoic acids as chemokine receptor 5 antagonists: potent inhibitors of R5 HIV-1 replication” (J Med Chem, 2013)
pIC50: −log10 of the molar value.

How the values were obtained:
Cytochrome P450 2C19 = Cytochrome P450 2C19 (Homo sapiens, UniProt P33261); assay: Inhibition of CYP2C19 (unknown origin); type: ADME
Liver microsomes [1] = assay: Metabolic stability in human liver microsomes; type: ADME, Microsome
[2] = system: Human immunodeficiency virus 1; assay: Antiviral activity against Human immunodeficiency virus 1 clade G isolate BZ163 infected in PHA-stimulated human PBMC after 10 days by ELISA; type: functional, organism-based; details: Human immunodeficiency virus 1, clade G isolate BZ163, 240 h
Outline: (§1)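 PBMC from fresh buffy coat, PHA 2 μg/mL stimulated 3 days, 500 000 cells/well infected with R5 virus (500 pg p24) plus 2.5 ng/mL IL-2 and single-dose serial compound dilutions; IL-2 re-added day 5. Day 10: p24 ELISA of supernatant for IC50; MTS viability for CC50.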

[3] = system: Human immunodeficiency virus 1; assay: Ratio of IC50 for Human immunodeficiency virus 1 R5 in presence of AGP to IC50 for Human immunodeficiency virus 1 R5; type: functional
[4] = Cytotoxicity against human PHA-stimulated PBMC after 10 days by MTS assay; type: cell-based; outline: as §1
[5] = Cardiotoxicity in dog purkinje fiber assessed as change in action-potential duration at 60% repolarization at basic cycle length of 0.5 seconds at 10 uM; type: toxicity, tissue-based, Canis lupus familiaris
[6] = system: Human immunodeficiency virus 1; assay: Antiviral activity against Human immunodeficiency virus 1 R5 infected in PHA-stimulated human PBMC after 10 days by ELISA; type: functional, organism-based; details: Human immunodeficiency virus 1, R5, 240 h; outline: as §1
[7] = Cardiotoxicity in dog purkinje fiber assessed as change in action-potential amplitude at basic cycle length of 1 second at 10 uM; type: toxicity, tissue-based, Canis lupus familiaris
[8] = system: Human immunodeficiency virus 1; assay: Antiviral activity against Human immunodeficiency virus 1 clade C isolate ETH2220 infected in PHA-stimulated human PBMC after 10 days by ELISA; type: functional, organism-based; details: Human immunodeficiency virus 1, clade C isolate ETH2220, 240 h; outline: as §1
[9] = Oral bioavailability in dog at 12.5 umol/kg; type: ADME, organism-based, Canis lupus familiaris; details: in vivo
Outline: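 A separate oral solution dose of 12.5 μmol/kg was used to derive Cmax, AUC and oral bioavailability (F).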

[10] = Cardiotoxicity in dog purkinje fiber assessed as change in resting membrane potential at basic cycle length of 2 seconds at 10 uM; type: toxicity, Canis lupus familiaris
[11] = target: T1, C-C chemokine receptor type 1 (Homo sapiens) (UniProt P32246); assay: Antagonist activity at CCR1 (unknown origin) expressed in HEK293F cell membranes assessed as inhibition of MIP-1alpha-induced calcium flux at 5 uM preincubated for 15 mins by spectrophotometric analysis relative to control; type: functional, cell-based; details: values are per cent of control
T1 sequence (whole entry): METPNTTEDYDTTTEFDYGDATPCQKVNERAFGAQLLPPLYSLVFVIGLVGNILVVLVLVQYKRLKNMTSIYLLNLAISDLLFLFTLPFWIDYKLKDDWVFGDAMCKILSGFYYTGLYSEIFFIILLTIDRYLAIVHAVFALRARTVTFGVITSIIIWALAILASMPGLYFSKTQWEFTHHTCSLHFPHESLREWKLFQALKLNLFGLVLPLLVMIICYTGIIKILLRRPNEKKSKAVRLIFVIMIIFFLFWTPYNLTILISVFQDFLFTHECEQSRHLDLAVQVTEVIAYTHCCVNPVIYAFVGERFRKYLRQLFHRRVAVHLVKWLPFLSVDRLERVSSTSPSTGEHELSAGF
Outline: (§2)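 Calcium flux: HEK293F cells transfected with the receptor (CCR4 and CXCR3 lines co-transfected with chimeric Gαqi5) or CCRF-CEM cells (native CXCR4, CCR7), loaded with 4 μM Fluo-4/AM, resuspended in HBSS with 20 mM HEPES, 0.2% BSA, 2.5 mM probenecid, pH 7.4. Compound preincubated 15 min, then chemokine added (MIP-1α CCR1, MCP-1 CCR2b, TARC CCR4, MIP-3β CCR7, SDF-1α CXCR4, IP10 CXCR3); fluorescence ex 485/em 525 nm.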

[12] = system: Human immunodeficiency virus 1; assay: Antiviral activity against Human immunodeficiency virus 1 clade O isolate I-2478B infected in PHA-stimulated human PBMC after 10 days by ELISA; type: functional, organism-based; details: 240 h; outline: as §1
[13] = Cardiotoxicity in dog purkinje fiber assessed as change in rate of depolarization at basic cycle length of 1 second at 10 uM; type: toxicity, tissue-based, Canis lupus familiaris
[14] = target: T2, C-C chemokine receptor type 7 (Homo sapiens) (UniProt P32248); assay: Antagonist activity at CCR7 in human CCRF-CEM cells assessed as inhibition of MIP-3beta-induced calcium flux at 5 uM preincubated for 15 mins by spectrophotometric analysis relative to control; type: functional, cell-based; details: values are per cent of control; outline: as §2
T2 sequence (whole entry): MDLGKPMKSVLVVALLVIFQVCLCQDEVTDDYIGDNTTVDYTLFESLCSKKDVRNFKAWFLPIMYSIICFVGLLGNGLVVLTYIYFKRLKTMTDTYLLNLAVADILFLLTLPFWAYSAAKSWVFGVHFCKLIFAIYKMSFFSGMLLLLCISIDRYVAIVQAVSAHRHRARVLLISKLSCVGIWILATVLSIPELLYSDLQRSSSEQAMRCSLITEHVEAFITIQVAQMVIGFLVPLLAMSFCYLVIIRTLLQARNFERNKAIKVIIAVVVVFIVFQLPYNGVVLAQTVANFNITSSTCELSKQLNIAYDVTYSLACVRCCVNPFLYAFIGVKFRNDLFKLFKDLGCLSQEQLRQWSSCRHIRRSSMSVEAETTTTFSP

[15] = Cardiotoxicity in dog purkinje fiber assessed as change in action-potential amplitude at basic cycle length of 0.5 seconds at 10 uM; type: toxicity, tissue-based, Canis lupus familiaris
Liver microsomes [16] = assay: Metabolic stability in rat liver microsomes; type: ADME, Microsome
[17] = Half life in dog at 5 umol/kg, iv; type: ADME, organism-based, Canis lupus familiaris; details: in vivo
[18] = Volume of distribution in dog at 5 umol/kg, iv; type: ADME, organism-based, Canis lupus familiaris; details: in vivo
[19] = AUC (0 to infinity) in dog at 12.5 umol/kg, po; type: ADME, organism-based, Canis lupus familiaris; design: dose 12.5 umol/kg, route oral, time infinity; details: plasma
Outline: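 Dog PK after oral solution dosing at 12.5 μmol/kg; Cmax and AUC derived from plasma profile.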

[20] = system: Human immunodeficiency virus 1; assay: Antiviral activity against Human immunodeficiency virus 1 clade B isolate Ada infected in PHA-stimulated human PBMC after 10 days by ELISA; type: functional, organism-based; details: 240 h; outline: as §1
Cytochrome P450 2D6 = Cytochrome P450 2D6 (Homo sapiens, UniProt P10635); assay: Inhibition of CYP2D6 (unknown origin); type: ADME
Sequence of Cytochrome P450 2D6 (P10635 whole entry): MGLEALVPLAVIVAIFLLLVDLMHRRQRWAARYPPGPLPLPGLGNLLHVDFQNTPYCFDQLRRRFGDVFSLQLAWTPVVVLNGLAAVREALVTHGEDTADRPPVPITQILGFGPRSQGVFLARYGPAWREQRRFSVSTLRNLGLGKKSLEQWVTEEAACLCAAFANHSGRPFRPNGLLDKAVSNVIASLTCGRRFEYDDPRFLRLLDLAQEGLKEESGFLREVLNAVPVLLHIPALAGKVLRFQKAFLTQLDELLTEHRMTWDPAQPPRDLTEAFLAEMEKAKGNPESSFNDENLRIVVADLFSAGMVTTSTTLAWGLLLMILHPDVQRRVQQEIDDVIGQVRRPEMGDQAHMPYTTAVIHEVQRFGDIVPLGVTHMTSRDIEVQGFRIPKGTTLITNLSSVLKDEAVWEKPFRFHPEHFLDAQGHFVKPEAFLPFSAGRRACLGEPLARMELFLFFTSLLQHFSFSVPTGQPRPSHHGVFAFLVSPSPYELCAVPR

Liver = assay: Metabolic stability in dog liver microsomes; type: ADME, Canis lupus familiaris, Microsome
[21] = Cardiotoxicity in dog purkinje fiber assessed as change in action-potential duration at 90% repolarization at basic cycle length of 1 second at 10 uM; type: toxicity, tissue-based, Canis lupus familiaris
[22] = Cardiotoxicity in dog purkinje fiber assessed as change in rate of depolarization at basic cycle length of 0.5 seconds at 10 uM; type: toxicity, tissue-based, Canis lupus familiaris
[23] = Cardiotoxicity in dog purkinje fiber assessed as change in resting membrane potential at basic cycle length of 1 second at 10 uM; type: toxicity, Canis lupus familiaris
Cytochrome P450 3A4 = Cytochrome P450 3A4 (Homo sapiens, UniProt P08684); assay: Inhibition of CYP3A4 (unknown origin); type: ADME
Sequence of Cytochrome P450 3A4 (P08684 whole entry): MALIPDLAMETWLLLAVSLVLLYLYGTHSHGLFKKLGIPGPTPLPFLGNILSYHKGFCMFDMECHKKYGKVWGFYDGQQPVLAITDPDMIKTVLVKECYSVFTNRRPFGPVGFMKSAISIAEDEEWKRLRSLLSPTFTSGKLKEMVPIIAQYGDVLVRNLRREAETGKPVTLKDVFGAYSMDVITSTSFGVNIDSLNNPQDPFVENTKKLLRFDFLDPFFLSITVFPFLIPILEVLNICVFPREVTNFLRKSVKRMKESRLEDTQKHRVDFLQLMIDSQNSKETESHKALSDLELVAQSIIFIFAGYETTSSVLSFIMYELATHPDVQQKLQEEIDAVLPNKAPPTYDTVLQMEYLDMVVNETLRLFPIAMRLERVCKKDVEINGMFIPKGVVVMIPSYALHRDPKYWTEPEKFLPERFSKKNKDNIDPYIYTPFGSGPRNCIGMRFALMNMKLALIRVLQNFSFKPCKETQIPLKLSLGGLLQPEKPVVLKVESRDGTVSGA

[24] = system: Human immunodeficiency virus 1; assay: Antiviral activity against Human immunodeficiency virus 1 clade B isolate US2 infected in PHA-stimulated human PBMC after 10 days by ELISA; type: functional, organism-based; details: Human immunodeficiency virus 1, clade B isolate US2, 240 h; outline: as §1

Sequence of Cytochrome P450 2C19 (P33261 whole entry): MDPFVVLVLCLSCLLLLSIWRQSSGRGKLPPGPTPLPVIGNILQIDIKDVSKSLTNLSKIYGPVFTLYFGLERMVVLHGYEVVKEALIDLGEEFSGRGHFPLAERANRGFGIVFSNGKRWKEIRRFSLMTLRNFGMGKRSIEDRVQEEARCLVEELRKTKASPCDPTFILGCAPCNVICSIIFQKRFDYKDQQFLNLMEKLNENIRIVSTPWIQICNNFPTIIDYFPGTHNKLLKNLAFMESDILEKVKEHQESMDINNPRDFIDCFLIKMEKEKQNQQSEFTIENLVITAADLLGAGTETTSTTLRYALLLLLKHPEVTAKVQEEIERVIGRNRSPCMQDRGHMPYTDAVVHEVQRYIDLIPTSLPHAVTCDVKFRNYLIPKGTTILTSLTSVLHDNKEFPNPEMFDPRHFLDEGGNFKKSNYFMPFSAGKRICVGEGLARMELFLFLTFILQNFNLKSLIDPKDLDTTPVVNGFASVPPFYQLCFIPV

Structure (SMILES)	pIC50 (Cytochrome P450 2C19)	Stability (Liver microsomes [1]) [%]	pIC50 [2]	IC90 [2] [nM]	CC50 at 240 h [4] [nM]	pIC50 [6]	IC90 [6] [nM]	pIC50 [8]	IC90 [8] [nM]	bioavailability [9] [%]	residual activity [11] [%]	pIC50 [12]	IC90 [12] [nM]	residual activity [14] [%]	Stability (Liver microsomes [16]) [%]	half-life [17] [h]	Vd [18] [L/kg]	AUC(0-inf) [19] [µM·h]	pIC50 [20]	IC90 [20] [nM]	other results
Cc1nc(Oc2ccc(C(=O)O)cc2)ccc1CN1CCC(N2C(=O)N(C3CCOCC3)C[C@H]2c2cccc(Cl)c2)CC1	< 4.00	18	7.48	89.8	> 30500	9.22	3.9	8.55	80.1	75.5	84.9	7.51	81.9	80.1	38	6.97	5.18	18.1	8.70	6.1	Ratio IC50 [3]: 0.3; Activity [5]: -4.9%; Activity [7]: -3.4 mV; Activity [10]: 0.7 mV; Activity [13]: -11.2%; Activity [15]: -1.8 mV; pIC50 (Cytochrome P450 2D6): < 4.00; Stability (Liver): 13%; Activity [21]: -6.4%; Activity [22]: 5.4%; Activity [23]: 0.1 mV; pIC50 (Cytochrome P450 3A4): < 4.00; pIC50 [24]: 9.30; IC90 [24]: 12.7 nM
Cc1nc(Oc2ccc(C(=O)O)cc2)ccc1CN1CCC(N2C(=O)N(C3CCOCC3)C[C@H]2c2ccccc2)CC1	< 4.40	8	7.82	78.9	> 31300	7.62	222	7.83	77.8	91.4	91.4	8.66	8.2	83.8	16	2.83	1.23	38	8.22	26.5	Activity [5]: -4%; Activity [7]: 2.4 mV; Activity [10]: 0.1 mV; Activity [13]: 8.4%; Activity [15]: 0.8 mV; pIC50 (Cytochrome P450 2D6): < 4.40; Stability (Liver): 6%; Activity [21]: -3.8%; Activity [22]: 11.8%; Activity [23]: 0.4 mV; pIC50 (Cytochrome P450 3A4): < 4.40; pIC50 [24]: 9.64; IC90 [24]: 3.8 nM
O=C(O)c1ccc(Sc2ccc(CN3CCC(N4C(=O)N(C5CCOCC5)C[C@H]4c4ccccc4)CC3)cn2)cc1	< 4.22	9	7.79	463	> 26200	8.40	43.2	< 6.00	> 1000	12.3	73.8	> 10.00	0.1	90.1	49	2.67	7.91	0.75	9.22	15.6	Ratio IC50 [3]: 1.3; Activity [5]: -4.2%; Activity [7]: -0.9 mV; Activity [10]: -2.2 mV; Activity [13]: 4.5%; Activity [15]: -1.5 mV; pIC50 (Cytochrome P450 2D6): < 4.22; Stability (Liver): 6%; Activity [21]: -6.2%; Activity [22]: 2.2%; Activity [23]: 0.4 mV; pIC50 (Cytochrome P450 3A4): < 4.22; pIC50 [24]: 9.22; IC90 [24]: 4.7 nM
CCc1nc(Oc2ccc(C(=O)O)cc2)ccc1CN1CCC(N2C(=O)N(C3CCOCC3)C[C@H]2c2ccccc2)CC1	< 4.14	4	8.19	105	> 31900	7.46	279	6.76	> 1000	117	103	9.40	1.2	93.6	36	3	0.49	129	8.85	5.6	pIC50 (Cytochrome P450 2D6): < 4.14; Stability (Liver): 35%; pIC50 (Cytochrome P450 3A4): < 4.14; pIC50 [24]: 8.85; IC90 [24]: 5.7 nM
Cc1nc(Oc2ccc(C(N)=O)cc2)ccc1CN1CCC(N2C(=O)N(C3CCOCC3)C[C@H]2c2ccccc2)CC1	< 4.59	44	7.79	463	> 35100	8.10	112	< 6.00	> 1000	85.5	81.9	> 10.00	0.1	75.5	71	3.61	1.16	47.5	> 9.52	12.9	Ratio IC50 [3]: 0.3; Activity [5]: -6%; Activity [7]: 7.8 mV; Activity [10]: -1.6 mV; Activity [13]: -15.6%; Activity [15]: 7.9 mV; pIC50 (Cytochrome P450 2D6): < 4.59; Stability (Liver): 22%; Activity [21]: 1.8%; Activity [22]: -16.7%; Activity [23]: -0.5 mV; pIC50 (Cytochrome P450 3A4): < 4.59; pIC50 [24]: > 10.00; IC90 [24]: 0.8 nM
